Assay results taken from ChEMBL document CHEMBL1157379, “Transcriptional response of Candida parapsilosis following exposure to farnesol” (2007).
The source made the active and inactive calls. The calls are words filed in the database; no cut-off is given here.

How the values were obtained:
[1] = tested on: Candida parapsilosis; experiment: Increase in CGD gene ortholog accession number orf19.7270 expression in Candida parapsilosis CLIB214 at 50 uM after 2 hrs by microarray based transcriptional profiling relative to control; format: functional
Procedure, shortened: (§1)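 Strain CLIB214 grown overnight in YPD at 30°C, diluted to A600 0.2 in fresh YPD at 30°C. After 4 h (A600 0.8), farnesol (40 mM methanol stock) added to 50 μM final, or an equal methanol volume as control; cells harvested 2 h later. RNA was accepted only with a 28S/18S ratio of 1.6–2.2. Cy3/Cy5-dCTP-labelled cDNA was made from 25 μg total RNA. Hybridisation was to duplicate-spotted 68-mer oligo arrays (3,849 genes) at 42°C for about 16 h. Six individual comparisons.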

[2] = tested on: Candida parapsilosis; experiment: Antifungal activity against Candida parapsilosis CLIB214 assessed as growth inhibition in presence of 10% fetal calf serum at 37 degC; format: functional, organism-based
Procedure, shortened: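 YPD cultures started at A600 0.2, supplemented with 10% (vol/vol) fetal calf serum, and grown at 30°C or 37°C. Farnesol added with the serum. Growth monitored by A600 or cell counting.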

[3] = tested on: Candida parapsilosis; experiment: Increase in CDC20 gene expression in Candida parapsilosis CLIB214 at 50 uM after 2 hrs by microarray based transcriptional profiling relative to control; format: functional; procedure, shortened: as §1
[4] = tested on: Candida parapsilosis; experiment: Increase in CGD gene ortholog accession number orf19.3501 expression in Candida parapsilosis CLIB214 at 50 uM after 2 hrs by microarray based transcriptional profiling relative to control; format: functional; procedure, shortened: as §1
[5] = tested on: Candida parapsilosis; experiment: Increase in CGD gene ortholog accession number orf19.779 expression in Candida parapsilosis CLIB214 at 50 uM after 2 hrs by microarray based transcriptional profiling relative to control; format: functional; procedure, shortened: as §1
[6] = tested on: Candida parapsilosis; experiment: Increase in CGD gene ortholog accession number orf19.6080 expression in Candida parapsilosis CLIB214 at 50 uM after 2 hrs by microarray based transcriptional profiling relative to control; format: functional; procedure, shortened: as §1
[7] = tested on: Candida parapsilosis; experiment: Increase in GLN1 gene expression in Candida parapsilosis CLIB214 by RT-PCR; format: functional, organism-based
Procedure, shortened: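 Cultures in YPD at 30°C, diluted to A600 0.2; 50 μM farnesol (final) or methanol added at 4 h, RNA harvested 2 h later. RT-PCR: 95°C hot start 1 min 30 s, then 26 cycles (95°C 40 s, 55°C 2 min, 72°C 3 min), final 72°C 5 min; each gene signal normalized to ACT1.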

[8] = tested on: Candida parapsilosis; experiment: Decrease in CGD gene ortholog accession number orf19.4210 expression in Candida parapsilosis CLIB214 at 50 uM after 2 hrs by microarray based transcriptional profiling relative to control; format: functional
Procedure, shortened: (§2)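 Cells in YPD at 30°C treated with 50 μM farnesol at 4 h, with a methanol control. RNA harvested 2 h later and kept only if 28S/18S ratio was 1.6–2.2 with no degradation. 25 μg total RNA oligo-dT primed and labeled with Cy3/Cy5-dCTP. Labeled cDNA hybridized about 16 h at 42°C to duplicate-spotted 68-mer oligo arrays. Six individual comparisons analyzed statistically.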

[9] = tested on: Candida parapsilosis; experiment: Decrease in CGD gene ortholog accession number orf19.4449 expression in Candida parapsilosis CLIB214 at 50 uM after 2 hrs by microarray based transcriptional profiling relative to control; format: functional; procedure, shortened: as §2
[10] = tested on: Candida parapsilosis; experiment: Decrease in CGD gene ortholog accession number orf19.2517 expression in Candida parapsilosis CLIB214 at 50 uM after 2 hrs by microarray based transcriptional profiling relative to control; format: functional; procedure, shortened: as §2
[11] = tested on: Candida parapsilosis; experiment: Increase in ACC1 gene expression in Candida parapsilosis CLIB214 at 50 uM after 2 hrs by microarray based transcriptional profiling relative to control; format: functional; procedure, shortened: as §1
[12] = tested on: Candida parapsilosis; experiment: Antifungal activity against Candida parapsilosis CLIB214 assessed as induction of cell death at 50 uM added 4 hrs after […] growth after 2 hrs by propidium iodide staining method; format: functional
Procedure, shortened: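 After 2 h exposure to 50 μM farnesol (methanol stock; methanol-only control), cells were washed twice in PBS and stained with propidium iodide at 10 μg ml−1 in PBS for 5 min. Dead-cell percentage was scored by fluorescence microscopy (Texas Red filter), counting at least 150 cells in each of three independent experiments.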

[13] = tested on: Candida parapsilosis; experiment: Increase in CGD gene ortholog accession number orf19.5847 expression in Candida parapsilosis CLIB214 at 50 uM after 2 hrs by microarray based transcriptional profiling relative to control; format: functional; procedure, shortened: as §1
[14] = tested on: Candida parapsilosis; experiment: Increase in HAS1 gene expression in Candida parapsilosis CLIB214 at 50 uM after 2 hrs by microarray based transcriptional profiling relative to control; format: functional
Procedure, shortened: (§3)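 Strain grown overnight in YPD at 30°C, diluted to A600 0.2 in YPD at 30°C; farnesol (40 mM methanol stock) added at 4 h (A600 0.8), final 50 μM; methanol-only control. Cells collected 2 h later for RNA. Labelled cDNA from 25 μg total RNA (Cy3/Cy5-dCTP) hybridized to 68-mer oligo arrays at 42°C ~16 h; six individual comparisons analysed statistically.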

[15] = tested on: Candida parapsilosis; experiment: Increase in ALS2 gene expression in Candida parapsilosis CLIB214 at 50 uM after 2 hrs by microarray based transcriptional profiling relative to control; format: functional; procedure, shortened: as §1
[16] = tested on: Candida parapsilosis; experiment: Decrease in HOS2 gene expression in Candida parapsilosis CLIB214 at 50 uM after 2 hrs by microarray based transcriptional profiling relative to control; format: functional; procedure, shortened: as §1
[17] = tested on: Candida parapsilosis; experiment: Increase in ADH7 gene expression in Candida parapsilosis CLIB214 by RT-PCR; format: functional, organism-based
Procedure, shortened: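 RNA came from YPD cultures at 30°C given farnesol or methanol at 4 h (A600 0.8), harvested after 2 h. RT-PCR: 95°C hot start for 1.5 min, then 26 cycles (95°C 40 s, 55°C 2 min, 72°C 3 min), then a 5-min final extension at 72°C. Each gene's signal normalised to ACT1.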

[18] = tested on: Candida parapsilosis; experiment: Decrease in STE23 gene expression in Candida parapsilosis CLIB214 at 50 uM after 2 hrs by microarray based transcriptional profiling relative to control; format: functional; procedure, shortened: as §1
[19] = tested on: Candida parapsilosis; experiment: Increase in ELF1 gene expression in Candida parapsilosis CLIB214 at 50 uM after 2 hrs by microarray based transcriptional profiling relative to control; format: functional; procedure, shortened: as §3
[20] = tested on: Candida parapsilosis; experiment: Antifungal activity against Candida parapsilosis CLIB214 assessed as growth inhibition at 50 uM added 4 hrs after […] growth within 2 hrs by cell counting method; format: functional, organism-based
Procedure, shortened: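 C. parapsilosis CLIB214 grown overnight in YPD at 30°C, diluted to A600 0.2 in fresh YPD, grown 4 h (A600 0.8), then farnesol added at final 10, 20, 50 or 100 μM from a 40 mM methanol stock. Methanol-only controls. Growth followed by A600 or by cell counting with a particle counter.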

[21] = tested on: Candida parapsilosis; experiment: Effect on membrane lipid localization in ERG9 gene expression in Candida parapsilosis CLIB214 assessed as growing bud tip staining at 50 uM after 1 hr by filipin staining; format: functional
Procedure, shortened: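 Cultures grown overnight in YPD at 30°C, diluted to A600 0.2, and given farnesol to 50 μM final (methanol for controls) after 4 h of growth. Cells collected 1 h later, PBS-washed, and stained 10 min at room temperature with 100 μg ml−1 filipin in water. Scored by fluorescence microscopy (excitation 360–370 nm, emission 420–460 nm) as bud-tip versus uniform sterol staining.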

CC(C)=CCC/C(C)=C/CC/C(C)=C/CO [FARNESOL]
fold change (FC) [1]: 1.67
Activity [2]: inactive
fold change (FC) [3]: 1.51
fold change (FC) [4]: 1.63
fold change (FC) [5]: 1.72
fold change (FC) [6]: 1.52
Activity [7]: Active
fold change (FC) [8]: 1.79
fold change (FC) [9]: 1.59
fold change (FC) [10]: 1.69
fold change (FC) [11]: 1.59
Activity [12]: 20%
fold change (FC) [13]: 1.89
fold change (FC) [14]: 1.7
fold change (FC) [15]: 1.61
fold change (FC) [16]: 2.62
Activity [17]: Active
fold change (FC) [18]: 2.13
fold change (FC) [19]: 2.16
Activity [20]: Active
Activity [21]: 18%
